This note sets out measurements from ChEMBL document CHEMBL3608222, “Discovery and structure-guided optimization of tert-butyl 6-(phenoxymethyl)-3-(trifluoromethyl)benzoates as liver X receptor agonists” (Bioorg Med Chem Lett, 2015).

The source made the active and inactive calls. No cut-off for these calls is given here.

Data set [1] addresses Retinoic acid receptor RXR-alpha/oxysterols receptor LXR-alpha (Homo sapiens, UniProt Q13133). In words: Binding affinity to His-LXRalpha/FLAG-RXRalpha (unknown origin) by FITC-labeled T0901317 based fluorescence polarization assay. The data set is classed as protein-complex assay. In general terms: Fluorescence polarisation rises when a labelled molecule tumbles more slowly, as on binding a larger partner.

The target in data set [2] is Retinoic acid receptor RXR-alpha/oxysterols receptor LXR-beta (Homo sapiens, UniProt P55055). In words: Binding affinity to His-LXRbeta/FLAG-RXRalpha (unknown origin) by FITC-labeled T0901317 based fluorescence polarization assay. It counts as protein-complex assay.
Data set [3] has as its target T1, Oxysterols receptor LXR-beta (Homo sapiens, UniProt P55055).
T1 sequence (P55055 whole entry): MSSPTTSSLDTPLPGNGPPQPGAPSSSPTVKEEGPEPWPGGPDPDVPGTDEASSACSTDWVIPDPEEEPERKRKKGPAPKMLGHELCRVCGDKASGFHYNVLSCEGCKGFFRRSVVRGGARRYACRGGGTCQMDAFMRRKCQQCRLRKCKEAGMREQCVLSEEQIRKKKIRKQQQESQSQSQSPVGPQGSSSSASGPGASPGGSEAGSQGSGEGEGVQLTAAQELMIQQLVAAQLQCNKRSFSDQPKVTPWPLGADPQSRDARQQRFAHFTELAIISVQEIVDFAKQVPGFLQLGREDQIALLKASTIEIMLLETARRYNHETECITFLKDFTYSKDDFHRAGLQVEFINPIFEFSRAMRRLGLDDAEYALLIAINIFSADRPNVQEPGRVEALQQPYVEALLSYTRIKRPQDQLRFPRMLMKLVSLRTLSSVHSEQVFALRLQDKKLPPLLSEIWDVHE
In words: Agonist activity at human LXRbeta expressed in African green monkey kidney CV1 cells co-expressing pTAL-LXRE including LXR response element incubated for 20 hrs by luciferase reporter gene assay. It counts as cell-based, CV-1. A digest of the protocol: (§1)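 CV-1 cells grown in DMEM with 10% charcoal/dextran-treated FBS at 37 °C, seeded 20 h before transfection. Cells were lipofected with pcDNA-hLXRa or pcDNA-hLXRb plus the pTAL-LXRE luciferase reporter. After 3 h, medium was added, then compound in DMSO. Incubation about 20 h before luciferase luminescence read-out.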

For data set [4], the target named is T2, Oxysterols receptor LXR-beta (Homo sapiens) (UniProt P55055).
T2 sequence (whole entry): T1 sequence (P55055 whole entry)
Put plainly: Agonist activity at human LXRbeta expressed in African green monkey kidney CV1 cells co-expressing pTAL-LXRE including LXR response element incubated for 20 hrs by luciferase reporter gene assay relative to T0901317. The data set is classed as cell-based. The note with it: CV-1. Put shortly:
as §1
(Reporter assays use an easily measured gene product as a stand-in for the process of interest.)

The test system of data set [5] is RAW264.7. In words: […] of cholesterol efflux in mouse RAW264.7 cells at 1 uM using [4-14C]-cholesterol incubated for 24 hrs by scintillation counting method relative to T0901317. The data set is classed as functional. Put shortly: (§2)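 RAW264.7 cells were labeled 2 days with 0.2 µCi/ml [4-14C]-cholesterol in DMEM/1% FBS and washed with 0.2% BSA/PBS. Medium with or without 10 µg/ml apoAI was added, with compound (final 0.01–1 µM) or DMSO, for about 24 h. Medium and cell radioactivity were counted. ApoAI-dependent efflux % = efflux(+apoAI) minus mean efflux(−apoAI); % efficacy is given at the stated concentration.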

Data set [6] concerns RAW264.7. In words: […] of cholesterol efflux in mouse RAW264.7 cells at 0.1 using [4-14C]-cholesterol incubated for 24 hrs by scintillation counting method relative to T0901317. The data set is classed as functional. A digest of the protocol:
as §2

Data set [7] can be described thus: Cmax in mouse at 10 mg/kg, po. It counts as ADME, organism-based. The arrangement: dose 10 mg/kg, route oral. The note with it: in vivo. A digest of the protocol: (§3)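 Mice given a single oral dose of 10 mg/kg. Plasma concentration measured in µg/ml as Cmax and at 6 h.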
Data set [8] in a line: Plasma concentration in mouse at 10 mg/kg, po measured at 6 hrs. It counts as ADME, organism-based. A digest of the protocol:
as §3

In data set [9] the test system is Mus musculus. In words: Effect on FAS mRNA expression in C57Bl/6 mouse liver at 1 mg/kg, po dosed daily for 7 days. The data set is classed as functional, organism-based. A digest of the protocol: (§4)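 C57Bl/6 mice dosed daily by oral gavage at 1 mg/kg for 7 days, n = 5/group. Liver FAS and SCD-1 mRNA and plasma TG were then measured. Groups compared with vehicle by Dunnett's test, p <0.05.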

The subject of data set [10] is Mus musculus. In words: Effect on SCD1 mRNA expression in C57Bl/6 mouse liver at 1 mg/kg, po dosed daily for 7 days. It counts as functional, organism-based. A digest of the protocol:
as §4

Data set [11] deals with Mus musculus. In words: Toxicity in C57Bl/6 mouse assessed as effect on plasma triglyceride levels at 1 mg/kg, po dosed daily for 7 days. The note with it: in vivo, 168 h. The data set is classed as organism-based. A digest of the protocol:
as §4

For data set [12], the system named is Cynomolgus monkey. Put plainly: Increase in ABCA1 mRNA expression in cynomolgus monkey blood at 0.1 to 10 mg/kg, po dosed daily for 14 days measured on day 1. The data set is classed as functional, organism-based. The note with it: Macaca fascicularis. A digest of the protocol:
(§5)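 Cynomolgus monkeys dosed daily by oral gavage at 0, 0.1, 0.3, 1, 3 or 10 mg/kg for 14 days, n = 6/group. Blood ABCA1 mRNA was measured on Day 1 and Day 14; plasma triglyceride was measured after single and repeated dosing. Mean + SE.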

The test system of data set [13] is Cynomolgus monkey. Put plainly: Increase in ABCA1 mRNA expression in cynomolgus monkey blood at 0.1 to 10 mg/kg, po dosed daily for 14 days measured on day 14. The note with it: Macaca fascicularis. It counts as functional, organism-based. A digest of the protocol: as §5
The subject of data set [14] is Cynomolgus monkey. Put plainly: Toxicity in cynomolgus monkey assessed as effect on plasma triglyceride levels at 0.1 to 10 mg/kg, po dosed daily for 14 days. The data set is classed as organism-based, Macaca fascicularis. The note with it: in vivo, 336 h. A digest of the protocol:
as §5

The subject of data set [15] is Cynomolgus monkey. In words: Toxicity in cynomolgus monkey assessed as effect on plasma triglyceride levels at 0.1 to 10 mg/kg, po administered as single dose. Conditions: in vivo. The data set is classed as organism-based, Macaca fascicularis. A digest of the protocol:
as §5

Data set [16] addresses T3, Oxysterols receptor LXR-alpha (Homo sapiens, UniProt Q13133).
T3 sequence (Q13133 whole entry): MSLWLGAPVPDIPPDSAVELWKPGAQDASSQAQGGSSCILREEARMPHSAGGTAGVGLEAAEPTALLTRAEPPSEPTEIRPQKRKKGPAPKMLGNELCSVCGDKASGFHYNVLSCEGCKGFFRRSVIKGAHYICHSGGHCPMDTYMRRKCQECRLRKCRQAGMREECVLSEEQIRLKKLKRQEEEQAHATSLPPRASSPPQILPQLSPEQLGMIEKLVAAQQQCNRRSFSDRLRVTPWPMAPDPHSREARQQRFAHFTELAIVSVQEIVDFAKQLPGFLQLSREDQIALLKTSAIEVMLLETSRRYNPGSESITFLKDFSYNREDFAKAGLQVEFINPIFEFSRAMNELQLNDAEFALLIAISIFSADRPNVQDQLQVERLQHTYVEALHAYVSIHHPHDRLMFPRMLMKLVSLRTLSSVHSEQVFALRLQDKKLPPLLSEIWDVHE
Put plainly: Agonist activity at human LXRalpha expressed in African green monkey kidney CV1 cells co-expressing pTAL-LXRE including LXR response element incubated for 20 hrs by luciferase reporter gene assay. It counts as cell-based, CV-1.

Data set [17] addresses T4, Oxysterols receptor LXR-alpha (Homo sapiens) (UniProt Q13133).
T4 sequence (whole entry): T3 sequence (Q13133 whole entry)
Put plainly: Agonist activity at human LXRalpha expressed in African green monkey kidney CV1 cells co-expressing pTAL-LXRE including LXR response element incubated for 20 hrs by luciferase reporter gene assay relative to T0901317. The data set is classed as cell-based. The note with it: CV-1. Put shortly:
as §1

Chain of Retinoic acid receptor RXR-alpha/oxysterols receptor LXR-alpha (P19793 whole entry, one chain of several): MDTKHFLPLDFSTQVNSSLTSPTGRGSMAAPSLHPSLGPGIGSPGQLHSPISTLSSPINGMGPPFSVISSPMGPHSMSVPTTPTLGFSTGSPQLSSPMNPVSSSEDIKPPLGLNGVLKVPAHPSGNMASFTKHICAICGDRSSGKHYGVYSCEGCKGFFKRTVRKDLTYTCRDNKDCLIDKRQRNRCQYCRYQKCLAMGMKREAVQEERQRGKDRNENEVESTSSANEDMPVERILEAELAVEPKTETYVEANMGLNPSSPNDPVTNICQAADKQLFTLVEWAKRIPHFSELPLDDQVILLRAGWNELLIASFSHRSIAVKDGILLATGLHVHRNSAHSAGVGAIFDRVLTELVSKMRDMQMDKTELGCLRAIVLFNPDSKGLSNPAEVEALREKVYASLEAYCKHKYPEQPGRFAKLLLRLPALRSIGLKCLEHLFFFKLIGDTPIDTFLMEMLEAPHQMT
Chain of Retinoic acid receptor RXR-alpha/oxysterols receptor LXR-beta (P19793 whole entry, one chain of several): as above

Regarding `CC(C)(C)OC(=O)c1cc(C(F)(F)F)ccc1COc1ccc(-c2ccc(C(=O)O)cc2)cc1`, the Ki in [1] and in [2] was greater than 10000 nM throughout.

In the case of `CC(C)(C)OC(=O)c1cc(C(F)(F)F)ccc1COc1ccc(CCCCCC(=O)O)cc1`, the Ki (as a rule, the equilibrium dissociation constant of an inhibitor or competing ligand from its target) in data set [1] amounted to 8600 nM; in data set [2] it was 1200 nM.

As to `CN(C(=O)CCC(=O)O)c1ccc(OCc2ccc(C(F)(F)F)cc2C(=O)OC(C)(C)C)cc1`, the Ki in data set [1] is 4000 nM; in [2], 660 nM.

For the compound `CC(C)(C)OC(=O)c1cc(C(F)(F)F)ccc1COc1ccc(CCCCC(=O)O)cc1`, the affinity in data set [2], expressed as Ki, was 630 nM.

In the case of `CC(C)(C)OC(=O)c1c(COc2ccc(-c3ccc(CC(=O)O)cc3)cc2)ccc(C(F)(F)F)c1O`, the results for the EC50 in data set [3] and in data set [16] were 160 nM and 510 nM, respectively. In addition, the Efficacy is 51% in data set [4], 69% in the data set on RAW264.7 [5], 57% with RAW264.7 [6] and 79% in [17]. Moreover, the highest level in [7] (Cmax) was 8900 ng/mL. The compound also registered a concentration at 6 h in data set [8] of 5300 ng/mL. The result in the data set with Mus musculus [9] and with Mus musculus [10] was inactive. For the same compound, the Activity entry was “Non-toxic” with Mus musculus [11]; “Dose-dependent effect” with Cynomolgus monkey [12]; “Dose-dependent effect” in the data set with Cynomolgus monkey [13]; “Non-toxic” in the data set with Cynomolgus monkey [14]; “Non-toxic” with Cynomolgus monkey [15].

For `CC(C)(C)OC(=O)c1cc(C(F)(F)F)ccc1COc1ccc(-c2cccc(CC(=O)O)c2)cc1`, the results for the Ki in data set [1] and in [2] were 5100 nM and 360 nM, respectively.

`CC(C)(C)OC(=O)c1c(COc2ccc(-c3cccc(CC(=O)O)c3)cc2)ccc(C(F)(F)F)c1O`: the EC50 (as a rule, the concentration at which the effect is half-maximal) came to 530 nM in data set [3] and 1300 nM in [16]. Moreover, the Efficacy in data set [4] was 27%; in the data set with RAW264.7 [5], 58%; in the data set with RAW264.7 [6], 3%; in [17], 39%.

`CC(C)(C)OC(=O)c1cc(C(F)(F)F)ccc1COc1ccc(-c2ccc(CC(=O)O)cc2)cc1`: the Ki in data set [1] worked out at 1000 nM; in data set [2], 260 nM.

For the compound `CC(C)(C)OC(=O)c1cc(C(F)(F)F)ccc1COc1ccc(-c2cccc(C(=O)O)c2)cc1`, the Ki in data set [1] came out at 6300 nM; in data set [2], 3400 nM.

With `CC(=O)N(C)c1ccc(OCc2ccc(C(F)(F)F)cc2C(=O)OC(C)(C)C)cc1`, the EC50 is 210 nM in data set [3] and 310 nM in data set [16]. Moreover, the results for the Efficacy in data set [4] and in data set [17] were 28% and 27%, respectively. The Cmax (usually the maximum level reached in the sampled fluid or tissue) in data set [7] was 1700 ng/mL. Moreover, the concentration at 6 h in [8] was 1000 ng/mL. For the same compound, the Ki in [1] was 870 nM; in [2] it was 180 nM.

With `CC(=O)N(C)c1ccc(OCc2ccc(C(F)(F)F)c(O)c2C(=O)OC(C)(C)C)cc1`, the EC50 was determined as 260 nM in data set [3] and 280 nM in [16]. Also, the Efficacy turned out to be 76% in [4] and 89% in data set [17]. This compound also yielded a Cmax in [7] of 1000 ng/mL. For the same compound, in data set [8], the concentration at 6 h was determined as 670 ng/mL. Further, the Ki amounted to 270 nM in data set [1] and 170 nM in [2].

In turn, `CC(C)(C)OC(=O)c1cc(C(F)(F)F)ccc1COc1ccc(CCCC(=O)O)cc1` displayed a Ki in data set [2] of 4900 nM.
